Converted amounts (≈) assume the structure as drawn.
Assays:
Escherichia coli = assay: Antimicrobial activity against Escherichia coli ATCC […] after 18 to 24 hrs by alamar blue assay; type: functional; conditions: Escherichia coli; read-out: MIC
Procedure, shortened: (§1)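 Broth microdilution per NCCLS in Mueller-Hinton broth, 8-point twofold dilutions, 384-well format. Exponential-phase cells at 5 × 10^5 cells/ml incubated with compound 18–24 h at 37 °C, then 20% Alamar blue added and fluorescence read. MIC90 taken as the lowest concentration preventing at least 90% bacterial growth.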

Staphylococcus aureus [1] = assay: Antimicrobial activity against methicillin-resistant Staphylococcus aureus isolate NTUH4722 after 18 to 24 hrs by alamar blue assay; type: functional
Procedure, shortened: (§2)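 Broth microdilution per NCCLS standard, Mueller-Hinton broth, 8-point twofold dilutions; exponentially growing cells at 5 10^5 cells/ml with compound, 18–24 h at 37 C; 20% Alamar blue added, fluorescence read; MIC90 taken as lowest concentration preventing at least 90% growth.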

Staphylococcus aureus [2] = assay: Antimicrobial activity against methicillin-resistant Staphylococcus aureus ATCC 33592 after 18 to 24 hrs by alamar blue assay; type: functional; conditions: Staphylococcus aureus, ATCC 33592; read-out: MIC; procedure, shortened: as §2
Acinetobacter baumannii = assay: Antimicrobial activity against Acinetobacter baumannii ATCC 49139 after 18 to 24 hrs by alamar blue assay; type: functional; conditions: Acinetobacter baumannii, ATCC 49139; read-out: MIC; procedure, shortened: as §1
[3] = test system: Stenotrophomonas maltophilia; assay: Antimicrobial activity against Stenotrophomonas maltophilia ATCC 13637 after 18 to 24 hrs by alamar blue assay; type: functional; conditions: Stenotrophomonas maltophilia, ATCC 13637; read-out: MIC; procedure, shortened: as §1
[4] = test system: Mycolicibacterium smegmatis; assay: Antimicrobial activity against Mycobacterium smegmatis BCRC 11565 after 18 to 24 hrs by alamar blue assay; type: functional; conditions: Mycolicibacterium smegmatis, BCRC 11565; read-out: MIC; procedure, shortened: as §1
Staphylococcus aureus [5] = assay: Antimicrobial activity against Staphylococcus aureus ATCC 29213 after 18 to 24 hrs by alamar blue assay
Serratia marcescens = assay: Antimicrobial activity against Serratia marcescens ATCC 14756 after 18 to 24 hrs by alamar blue assay; type: functional; conditions: Serratia marcescens, ATCC 14756; read-out: MIC; procedure, shortened: as §1
Staphylococcus aureus [6] = assay: Antimicrobial activity against oxacillin- and methicillin-resistant Staphylococcus aureus isolate Sa-OXA-R2 after 18 to 24 hrs by alamar blue assay; type: functional; procedure, shortened: as §2
Pseudomonas aeruginosa = assay: Antimicrobial activity against Pseudomonas aeruginosa ATCC 25619 after 18 to 24 hrs by alamar blue assay; type: functional; conditions: Pseudomonas aeruginosa, ATCC 25619; read-out: MIC; procedure, shortened: as §1
Bacillus subtilis = assay: Antimicrobial activity against Bacillus subtilis ATCC 23857 after 18 to 24 hrs by alamar blue assay; type: functional; procedure, shortened: as §1

| Structure (SMILES) | MIC (Escherichia coli) [mg/L] | MIC (Staphylococcus aureus [1]) [mg/L] | MIC (Staphylococcus aureus [2]) [mg/L] | MIC (Acinetobacter baumannii) [mg/L] | MIC [3] [mg/L] | MIC [4] [mg/L] | MIC (Staphylococcus aureus [5]) [mg/L] | MIC (Serratia marcescens) [mg/L] | MIC (Staphylococcus aureus [6]) [mg/L] | MIC (Pseudomonas aeruginosa) [mg/L] | MIC (Bacillus subtilis) [mg/L] |
| --- | --- | --- | --- | --- | --- | --- | --- | --- | --- | --- | --- |
| CCCCN(C)S(=O)(=O)c1ccc(C(=O)Nc2nnc(-c3cccc(OC)c3)o2)cc1 | > 256 | 16 (≈ 36 µM) | 8 (≈ 18 µM) | > 256 | > 256 | 0.5 (≈ 1.12 µM) | 4 (≈ 9 µM) | > 256 | 32 (≈ 72 µM) | > 256 | 0.5 (≈ 1.12 µM) |
| Cc1ccc(NS(=O)(=O)c2ccc3c(c2)NC(=O)C(C)S3)c(C)c1 (stereo unspecified) | > 256 | 4 (≈ 11 µM) | 32 (≈ 88.3 µM) | > 256 | > 256 | > 64 | 2 (≈ 5.52 µM) | > 256 | > 64 | > 256 | < 0.03 |
| CCC1Sc2ccc(S(=O)(=O)Nc3ccc(C)cc3C)cc2NC1=O (stereo unspecified) | > 256 | 4 (≈ 10.6 µM) | 8 (≈ 21.2 µM) | > 256 | > 256 | > 64 | 1 (≈ 2.66 µM) | > 256 | > 64 | > 256 | < 0.03 |
| Cc1ccc(N2C(=O)c3ccc([N+](=O)[O-])c4c([N+](=O)[O-])ccc(c34)C2=O)cc1 | > 256 | 2.5 (≈ 6.63 µM) | 2.5 (≈ 6.63 µM) | > 256 | > 256 | 4 (≈ 10.6 µM) | 5 (≈ 13.3 µM) | > 256 | 2.5 (≈ 6.63 µM) | > 256 | 4 (≈ 10.6 µM) |
| CCC(NC(=O)Cc1c(C)c2cc3c(-c4ccc(Cl)cc4)coc3c(C)c2oc1=O)C(=O)O (stereo unspecified) | > 256 | 2.5 (≈ 5.34 µM) | 5 (≈ 10.7 µM) | > 256 | > 256 | 1 (≈ 2.14 µM) | 2.5 (≈ 5.34 µM) | > 256 | 2.5 (≈ 5.34 µM) | > 256 | > 64 |
| O=C(Nc1cc(Cl)ccc1Cl)c1cc(Br)cc(Br)c1O | 8 (≈ 18.2 µM) | 0.5 (≈ 1.14 µM) | 1 (≈ 2.27 µM) | 16 (≈ 36.4 µM) | 16 (≈ 36.4 µM) | 0.5 (≈ 1.14 µM) | 1 (≈ 2.27 µM) | 16 (≈ 36.4 µM) | 0.5 (≈ 1.14 µM) | 16 (≈ 36.4 µM) | < 0.03 |
| O=C(Nc1ccc2oc(-c3ccncc3)nc2c1)c1ccc([N+](=O)[O-])o1 | 256 (≈ 731 µM) | 2 (≈ 5.71 µM) | 4 (≈ 11.4 µM) | 12 (≈ 34.3 µM) | 32 (≈ 91.4 µM) | 0.5 (≈ 1.43 µM) | 2 (≈ 5.71 µM) | 32 (≈ 91.4 µM) | > 4 | 128 (≈ 365 µM) | 0.06 (≈ 0.171 µM) |
| Cn1c(/C=C/c2ccc([N+](=O)[O-])o2)nc2ccccc2c1=O | 16 (≈ 53.8 µM) | 1 (≈ 3.36 µM) | 2 (≈ 6.73 µM) | > 256 | > 256 | 1 (≈ 3.36 µM) | 1 (≈ 3.36 µM) | > 256 | 0.5 (≈ 1.68 µM) | 2 (≈ 6.73 µM) | < 0.03 |
| O=c1c2ccccc2nc(/C=C/c2ccc([N+](=O)[O-])o2)n1CCCO | 16 (≈ 46.9 µM) | 2 (≈ 5.86 µM) | 2 (≈ 5.86 µM) | > 256 | > 256 | 1 (≈ 2.93 µM) | 2 (≈ 5.86 µM) | > 256 | 2 (≈ 5.86 µM) | 2 (≈ 5.86 µM) | < 0.03 |
| O=C(Nc1cc(Cl)c(Cl)c(Cl)c1)c1cc(Cl)cc(Cl)c1O | 8 (≈ 20.8 µM) | 1 (≈ 2.59 µM) | 0.5 (≈ 1.3 µM) | 16 (≈ 41.5 µM) | 16 (≈ 41.5 µM) | 0.5 (≈ 1.3 µM) | 0.125 (≈ 0.324 µM) | 16 (≈ 41.5 µM) | 0.125 (≈ 0.324 µM) | 16 (≈ 41.5 µM) | < 0.03 |
| Cc1ccc(NS(=O)(=O)c2ccc3c(c2)NCC(C)C(=O)S3)c(Br)c1 (stereo unspecified) | > 256 | 16 (≈ 36.3 µM) | 8 (≈ 18.1 µM) | > 256 | > 256 | > 64 | 2 (≈ 4.53 µM) | > 256 | > 64 | > 256 | < 0.03 |
| Cc1c(CC(=O)NCCCC(=O)O)c(=O)oc2c(C)c3occ(-c4ccc(Cl)cc4)c3cc12 | > 256 | 2.5 (≈ 5.34 µM) | 2.5 (≈ 5.34 µM) | > 256 | > 256 | 1 (≈ 2.14 µM) | 2.5 (≈ 5.34 µM) | > 256 | 2.5 (≈ 5.34 µM) | > 256 | > 64 |
| NC(=O)c1ccsc1NC(=O)c1ccc([N+](=O)[O-])o1 | 256 (≈ 910 µM) | 0.25 (≈ 0.889 µM) | 0.25 (≈ 0.889 µM) | 12 (≈ 42.7 µM) | 32 (≈ 114 µM) | 0.5 (≈ 1.78 µM) | 2 (≈ 7.11 µM) | 32 (≈ 114 µM) | 0.25 (≈ 0.889 µM) | 128 (≈ 455 µM) | 0.06 (≈ 0.213 µM) |
| CCN1C(=O)/C(=C/c2ccc([N+](=O)[O-])o2)SC1=S | 16 (≈ 56.3 µM) | 0.125 (≈ 0.44 µM) | 0.5 (≈ 1.76 µM) | > 256 | > 256 | 1 (≈ 3.52 µM) | 0.5 (≈ 1.76 µM) | > 256 | 0.25 (≈ 0.879 µM) | 2 (≈ 7.03 µM) | < 0.03 |
| Cc1c(CCC(=O)O)c(=O)oc2c(C)c3occ(-c4ccc(Br)cc4)c3cc12 | > 256 | 0.5 (≈ 1.13 µM) | 1 (≈ 2.27 µM) | > 256 | > 256 | 1 (≈ 2.27 µM) | 0.5 (≈ 1.13 µM) | > 256 | 1 (≈ 2.27 µM) | > 256 | > 64 |
| O=C(CCN1C(=O)c2cccc3cccc(c23)C1=O)N1CCN(C/C=C/c2ccccc2)CC1 | > 256 | 4 (≈ 8.82 µM) | 1 (≈ 2.2 µM) | > 256 | > 256 | 4 (≈ 8.82 µM) | 0.5 (≈ 1.1 µM) | > 256 | 0.25 (≈ 0.551 µM) | > 256 | 4 (≈ 8.82 µM) |
| Cc1c(CC(=O)N2CCC(C(=O)O)(c3ccccc3)CC2)c(=O)oc2c(C)c3occ(-c4ccc(Cl)cc4)c3cc12 | > 256 | 2.5 (≈ 4.39 µM) | 2.5 (≈ 4.39 µM) | > 256 | > 256 | 1 (≈ 1.75 µM) | 2.5 (≈ 4.39 µM) | > 256 | 2.5 (≈ 4.39 µM) | > 256 | > 64 |
| CCc1ccccc1NS(=O)(=O)c1ccc2c(c1)NCC(C)C(=O)S2 (stereo unspecified) | > 256 | 4 (≈ 10.6 µM) | 2 (≈ 5.31 µM) | > 256 | > 256 | > 64 | 2 (≈ 5.31 µM) | > 256 | > 64 | > 256 | < 0.03 |
| O=C1c2cc([N+](=O)[O-])cc3cc([N+](=O)[O-])cc(c23)C(=O)N1c1cccc2ccccc12 | > 256 | 0.125 (≈ 0.302 µM) | 2.5 (≈ 6.05 µM) | > 256 | > 256 | 4 (≈ 9.68 µM) | 1.25 (≈ 3.02 µM) | > 256 | 0.125 (≈ 0.302 µM) | > 256 | 4 (≈ 9.68 µM) |
| O=C(Nc1cccc2c1C(=O)NC2=O)c1ccc([N+](=O)[O-])o1 | 256 (≈ 850 µM) | 2 (≈ 6.64 µM) | 1 (≈ 3.32 µM) | 12 (≈ 39.8 µM) | 32 (≈ 106 µM) | 0.5 (≈ 1.66 µM) | 4 (≈ 13.3 µM) | 32 (≈ 106 µM) | 2 (≈ 6.64 µM) | 128 (≈ 425 µM) | 0.06 (≈ 0.199 µM) |
| Cc1c(CC(=O)N[C@@H](CCCNC(N)=O)C(=O)O)c(=O)oc2c(C)c3occ(-c4ccc(Cl)cc4)c3cc12 | > 256 | 2.5 (≈ 4.63 µM) | 2.5 (≈ 4.63 µM) | > 256 | > 256 | 1 (≈ 1.85 µM) | 1.25 (≈ 2.31 µM) | > 256 | 2.5 (≈ 4.63 µM) | > 256 | > 64 |
